Rows were chosen to be rich in hits. Some 1.6% of all compounds tested hit in one or more screens of this group.
p47phox inh: p47phox/p22phox peptide binding inhibitors, primary screen, biochemical, uHTS, NADPH oxidase regulatory subunit; Neutrophil cytosol factor 1 (Homo sapiens), P14598; fluorescence polarization, 2 h; inhibition, % at 24.7 µM; 220,000 tested, 0.53% active;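 note: 0% = p47phox with labelled peptide and 100% = labelled peptide alone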
p97 inhibitor: inhibitors of human p97 ATPase, primary screen, biochemical; Transitional endoplasmic reticulum ATPase (Homo sapiens), P55072; recombinant p97 ATPase, Kinase-Glo ATP luminescence, 3 h; inhibition, % at 8 µM; 220,000 tested, 0.42% active; AID 1481, 2009; in the data active = inhibition above about 15%;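 note: 0% = DMSO vehicle and 100% = wells lacking enzyme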
UBC9 SUMO inh: inhibitors of in vitro SUMOylation cascade, primary screen, biochemical, HTRF, uHTS; HTRF SUMOylation assay, SAE1/SAE2 + UBC9; inhibition, % at 35 µM; 290,000 tested, 0.36% active; in the data active = inhibition above about 50%, passing the limit was not always enough; inconclusive = no clear call, values can overlap the other calls
Target sequence (P63279 whole entry, looked up): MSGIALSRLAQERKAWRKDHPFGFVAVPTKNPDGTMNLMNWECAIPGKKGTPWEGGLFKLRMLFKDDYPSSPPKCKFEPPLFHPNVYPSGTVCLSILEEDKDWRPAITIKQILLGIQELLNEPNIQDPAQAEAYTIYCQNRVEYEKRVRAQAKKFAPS
eIF4E 4G PPI: eIF4E–eIF4G protein interaction inhibitors, primary screen, biochemical, uHTS, TR-FRET, eIF4GI fragment | Eukaryotic translation initiation factor 4E (Mus musculus) + Eukaryotic translation … | TR-FRET eIF4E-eIF4GI(517-606) binding, 2 h | inhibition, % at 21.7 µM | 220,000 tested, 0.37% active;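 note: 0% = full FRET control wells and 100% = background wells lacking eIF4GI fragment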
Tb MetRS inh: T. brucei MetRS inhibitors, primary screen, biochemical, luminescence | methionyl-tRNA synthetase (Trypanosoma brucei brucei) | purified T. brucei MetRS, ATP depletion, Kinase-Glo luminescence | inhibition, % at 11.9 µM | 360,000 tested, 0.4% active;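 active = inhibition above a per-plate cutoff of the control wells' mean inhibition plus 3 SD, cut at about 5.5% in these data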;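 note: 0% = DMSO wells median and 100% = median of wells with control inhibitor compound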
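System: purified T. brucei MetRS enzyme / Detection: Kinase-Glo luciferase luminescence reporting remaining unconsumed ATP / Medium: HEPES buffer with MgCl2, KCl, DTT, spermine, BSA, pyrophosphatase / Replication: singlicate, one well per compound / Evaluation: percent inhibition relative to median high and low control wells / Schedule: 2 h aminoacylation at 25 °C after 15 min preincubation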
14-3-3 Bad inh: inhibitors of 14-3-3 zeta/Bad binding, primary screen, biochemical, TR-FRET, bovine 14-3-3 zeta; 14-3-3 protein zeta/delta (Bos taurus), P63103; TR-FRET 14-3-3zeta/Dy647-pBad peptide displacement, 1 h; inhibition, % at 21.7 µM; 220,000 tested, 0.71% active; AID 781, 2007;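 active = inhibition above about 70%, limit read from the data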;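 note: 0% = full 14-3-3 plus peptide FRET controls and 100% = background without 14-3-3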
Target sequence (P63103 whole entry, looked up): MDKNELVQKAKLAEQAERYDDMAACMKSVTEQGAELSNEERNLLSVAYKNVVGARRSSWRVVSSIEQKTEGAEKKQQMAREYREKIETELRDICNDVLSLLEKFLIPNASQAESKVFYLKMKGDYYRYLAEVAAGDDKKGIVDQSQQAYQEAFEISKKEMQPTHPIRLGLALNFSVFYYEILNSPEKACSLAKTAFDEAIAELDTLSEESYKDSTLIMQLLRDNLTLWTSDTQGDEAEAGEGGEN
p97 confirm: p97 ATPase inhibitors, retest, confirmation, biochemical; shares compounds with p97 inhibitor; recombinant p97 ATPase, Kinase-Glo ATP luminescence; inhibition, % at 8 µM; 760 tested, 44% active; AID 1517, 2009;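 active = percent inhibition of p97 ATPase above a set limit, the primary screen's mean plus 3 SD, cut at about 15% in these data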;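 note: 0% = DMSO wells and 100% = wells lacking p97 protein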
* marks the source's active call; other numbers are inactive results; ? = inconclusive; / = no result shown; [ ] = another dose, or the depositor's remark.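 Rule for the calls, unless noted: active = inhibition above about 30% (limit read from the data); inactive = the rest.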

SMILES	p47phox inh	p97 inhibitor	UBC9 SUMO inh	eIF4E 4G PPI	Tb MetRS inh	14-3-3 Bad inh	p97 confirm
Fc1ccc(-n2c(CN3CCCCC3)n[nH]c2=S)cc1	0	-1	10	1	1	-9	/
CC(=O)c1ccc(NC(=O)C(C)N2CCN(C/C=C/c3ccccc3)CC2)cc1 (centres undefined)	-14	4	2	5	0	-15	/
NC(=O)N/N=C/c1cc(Br)ccc1OC(=O)c1ccccc1	-13	16*	8	15	0	-16	23*
Cc1nn(CC(C)C(=O)N2CCN(S(=O)(=O)c3ccc(Cl)cc3)CC2)c(C)c1C (centres undefined)	/	/	16	/	0	/	/
COc1cc2[nH]c(Cl)c([N+](=O)[O-])c2cc1OC	-5	17*	-1	-3	0	15	6
CCCCNC(=O)C(NC(=O)c1ccc2c(c1)OCO2)C(=O)c1ccccc1 (centres undefined)	/	/	/	/	0	/	/
CCn1c(SCC(=O)NCc2ccc3c(c2)OCO3)nnc1-c1cccs1	-11	-5	-2	68*	-1	-12	/
c1coc(-c2nc(-c3ccco3)c(-c3ccco3)nc2-c2ccco2)c1	-5	40*	?	1	0	55	9
CC(C)Cc1nc2ccccc2[nH]1	-3	5	10	-1	0	-12	/
CC(Sc1ccsc1[N+](=O)[O-])C(=O)NCc1ccccc1 (centres undefined)	-5	16*	-2	2	/	7	8
O=C(c1ccc(-n2cccc2)cc1)N1CCN(Cc2ccccc2)CC1	5	-2	-18	2	-1	91*	/
Cc1cc(N2CCCCC2)nc(NCc2ccccc2)n1	5	-3	4	67*	2	-3	/
CCOc1ccc(N/C=C/C(=O)c2ccc3ccccc3c2)c([N+](=O)[O-])c1	15	2	9	-4	-1	3	/
O=C(c1ccc(Cl)c(NC2=NC3CS(=O)(=O)CC3S2)c1)N1CCN(c2ccc(F)cc2)CC1 (centres undefined)	/	/	/	/	-1	/	/
COc1ccc(CN(C)CCc2ccccn2)cc1OC	-7	6	1	1	0	63	/
CCN(CC)C(=O)C1=C(C)N(Cc2ccc(C(C)(C)C)cc2)C(=O)C(CC(=O)NCCCCc2ccccc2)C1 (centres undefined)	/	/	/	/	-2	/	/
NS(=O)(=O)c1ccc(CCNC(=O)c2cc(=O)[nH]c3ccccc23)cc1	/	/	18	/	0	/	/
O=[N+]([O-])c1c(NCc2ccco2)ccc2nonc12	0	18*	46	0	0	-3	9
CCCNc1ncnc2nc[nH]c12	-19	-2	0	-5	0	1	/
CC1=NN(c2ccc(C)cc2C)C(=O)C1C(c1cccc(O)c1)C1C(=O)N(c2ccc(C)cc2C)N=C1C (centres undefined)	-4	23*	79	4	1	-27	6
CCOC(=O)CCc1c(C)nc(-n2[nH]c(C)c(CCO)c2=O)[nH]c1=O	-2	-7	-19	-5	1	-10	/
COC(=O)c1ccccc1NC(=O)Cn1nc2n(C)c3ccccc3n2c(=O)c1=O	0	3	17	3	/	93*	/
Oc1ccc(Cl)cc1/C=C/c1ccc2cccc(O)c2n1	-21	31*	-4	4	0	-5	22*
Cc1cc(NC(=O)CSc2nc3c(sc4ccccc43)c(=O)n2CCc2ccccc2)n[nH]1	32*	1	38	-4	-1	13	/
Nc1nnc(SCc2ccccc2Cl)s1	-6	-1	13	77*	0	-7	/
SMILES	p47phox inh	p97 inhibitor	UBC9 SUMO inh	eIF4E 4G PPI	Tb MetRS inh	14-3-3 Bad inh	p97 confirm
Cc1ccc(CN2C(=O)N/C(=C\c3ccc(-c4ccc(C(=O)O)cc4C)o3)C2=O)cc1	-49	2	39	10	0	19	/
C=C(C1=CCN(S(=O)C(C)(C)C)[C@@H]1CCO)c1ccccc1 (some centres undefined)	/	/	/	/	0	/	/
NC(=S)Nc1cccc2cnccc12	4	-3	10	4	0	3	/
COc1cc(/C=C2/SC(=Nc3ccc(O)cc3)NC2=O)ccc1O	-148	25*	17	3	0	-13	31*
Cc1ccc(S(=O)(=O)N2C(=O)[C@@H]3Cc4ccccc4CN3C2=O)cc1	/	/	5	/	0	/	/
O=C(Nc1cccc(C(=O)O)c1)/C(=C\C=C\c1ccccc1)NC(=O)c1ccccc1	5	2	6	1	0	-14	/
Cc1c(N2C(=O)c3ccc(Br)cc3C2=O)c(=O)n(-c2ccccc2)n1C	-14	4	30	2	1	-13	/
COC(=O)c1ccccc1NC(=O)c1sc(N)nc1C	-4	15*	22	-3	-1	0	7
Cc1cc(C)cc(C(O)c2ncc(-c3ccccc3C(F)(F)F)[nH]2)c1 (centres undefined)	/	/	/	/	1	/	/
Cc1cc(OC(=O)c2ccc(S(=O)(=O)N(C)C)cc2)c([N+](=O)[O-])c(=O)[nH]1	0	16*	3	-2	2	12	6
CC(=O)C[C@H](O)CC(=O)[C@H]1OC(=O)[C@H](C)C/C=C\Cc2ccccc21	/	/	/	/	0	/	/
O=C1CC(=O)c2c1cccc2[N+](=O)[O-]	-14	17*	27	29	/	31	/
CCCn1nc([N+](=O)[O-])c(C(C#N)c2nc3ccccc3s2)c(Cl)c1=O (centres undefined)	-5	17*	21	21	-1	-16	21*
COc1cc(/C=C2\CC/C(=C\c3ccc(OCCO)c(OC)c3)C2=O)ccc1OCCO	-11	15*	8	-2	-1	-12	5
COc1cccc(OC)c1C(=O)N1CCN(Cc2ccc3c(c2)OCO3)CC1	-3	5	13	12	-1	97*[fluorescence artefact?]	/
O=[N+]([O-])c1cc(S(=O)(=O)C(F)(F)F)ccc1Sc1nc2ccccc2[nH]1	-2	20*	-2	-1	1	-10	29*

Source: PubChem BioAssay (several laboratories)
